In ChEMBL document CHEMBL1914334, “Discovery and characterization of potent and selective 4-oxo-4-(5-(5-phenyl-1,2,4-oxadiazol-3-yl)indolin-1-yl)butanoic acids as S1P₁ agonists” (Bioorg Med Chem Lett, 2011):
≈ marks a conversion by molar mass, not a printed value. Calls of active or inactive are those of the source. The rule behind the calls is not given here.

Key:
[1] = tested on: Salmonella typhimurium; test: Mutagenic activity in Salmonella Typhimurium TA1535 by Ames test in absence of S9 fraction; format: toxicity, organism-based; details: salmonella enterica subsp. enterica serovar typhimurium
[2] = tested on: Mus musculus; test: Immunomodulatory activity in po dosed BALB/C mouse assessed as induction of lymphopenia after 16 hrs; format: functional, organism-based
Method in brief: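 Male BALB/c mice were dosed orally at 1, 3 or 10 mg/kg, or with vehicle (0.5% methylcellulose in water). Blood was sampled up to 24 h post-dose for lymphocyte counts and plasma drug levels (mean ± SD). An indirect PK/PD model was fitted to give the blood concentration suppressing lymphocytes by 50%.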

[3] = target: Sphingosine 1-phosphate receptor 1 (Rattus norvegicus, UniProt P48303); test: Agonist activity at rat S1P1 receptor expressed in HEK293 cells assessed as inhibition of forskolin-stimulated cAMP production after 1 hr by HTRF assay; format: functional, cell-based
Sequence of Sphingosine 1-phosphate receptor 1 (Rattus norvegicus, UniProt P48303) (P48303 whole entry): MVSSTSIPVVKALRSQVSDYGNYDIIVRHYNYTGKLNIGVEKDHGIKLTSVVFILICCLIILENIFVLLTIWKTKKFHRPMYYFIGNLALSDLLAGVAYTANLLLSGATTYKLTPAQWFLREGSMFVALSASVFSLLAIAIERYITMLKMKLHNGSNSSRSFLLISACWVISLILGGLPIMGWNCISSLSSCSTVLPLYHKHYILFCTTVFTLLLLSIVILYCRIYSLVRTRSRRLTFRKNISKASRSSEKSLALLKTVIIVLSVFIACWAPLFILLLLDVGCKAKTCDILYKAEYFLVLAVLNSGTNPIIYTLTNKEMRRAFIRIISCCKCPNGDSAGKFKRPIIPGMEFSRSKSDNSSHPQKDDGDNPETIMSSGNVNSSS

[4] = target: Sphingosine 1-phosphate receptor 2 (Homo sapiens, UniProt O95136); test: Agonist activity at recombinant human S1P2 receptor expressed in HEK293 cells after 2 hrs by beta-arrestin assay; format: functional, cell-based
Sequence of Sphingosine 1-phosphate receptor 2 (O95136 whole entry): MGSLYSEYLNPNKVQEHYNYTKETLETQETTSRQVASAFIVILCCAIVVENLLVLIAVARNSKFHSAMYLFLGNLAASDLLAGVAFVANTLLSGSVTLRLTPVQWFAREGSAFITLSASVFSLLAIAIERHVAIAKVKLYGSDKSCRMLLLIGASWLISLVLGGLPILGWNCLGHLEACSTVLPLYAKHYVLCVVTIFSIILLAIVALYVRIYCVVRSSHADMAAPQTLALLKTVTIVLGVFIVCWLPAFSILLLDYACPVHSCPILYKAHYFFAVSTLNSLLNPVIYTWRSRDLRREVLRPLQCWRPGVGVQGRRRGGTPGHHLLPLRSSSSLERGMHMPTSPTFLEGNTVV

[5] = target: Cytochrome P450 2C9 (Homo sapiens, UniProt P11712); test: Inhibition of CYP2C9; format: ADME
Sequence of Cytochrome P450 2C9 (P11712 whole entry): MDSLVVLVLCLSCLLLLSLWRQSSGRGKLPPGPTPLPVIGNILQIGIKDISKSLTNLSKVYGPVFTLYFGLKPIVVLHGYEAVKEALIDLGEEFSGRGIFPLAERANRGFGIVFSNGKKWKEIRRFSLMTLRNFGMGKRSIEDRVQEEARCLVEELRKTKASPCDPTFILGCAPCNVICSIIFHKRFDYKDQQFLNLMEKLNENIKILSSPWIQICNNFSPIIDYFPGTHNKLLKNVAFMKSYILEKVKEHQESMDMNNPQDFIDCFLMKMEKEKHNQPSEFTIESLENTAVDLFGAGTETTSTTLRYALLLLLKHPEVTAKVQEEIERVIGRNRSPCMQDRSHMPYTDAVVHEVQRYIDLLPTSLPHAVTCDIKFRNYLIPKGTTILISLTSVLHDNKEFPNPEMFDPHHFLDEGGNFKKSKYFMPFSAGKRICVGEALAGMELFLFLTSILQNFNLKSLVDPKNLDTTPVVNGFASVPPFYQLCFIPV

[6] = Agonist activity at monkey S1P1 receptor expressed in HEK293 cells assessed as inhibition of forskolin-stimulated cAMP production after 1 hr by HTRF assay; format: functional, cell-based; details: Macaca mulatta, HEK293, 1 h
[7] = target: Sphingosine 1-phosphate receptor 3 (Homo sapiens, UniProt Q99500); test: Agonist activity at recombinant human S1P3 receptor expressed in HEK293 cells after 2 hrs by beta-arrestin assay; format: functional, cell-based
Sequence of Sphingosine 1-phosphate receptor 3 (Q99500 whole entry): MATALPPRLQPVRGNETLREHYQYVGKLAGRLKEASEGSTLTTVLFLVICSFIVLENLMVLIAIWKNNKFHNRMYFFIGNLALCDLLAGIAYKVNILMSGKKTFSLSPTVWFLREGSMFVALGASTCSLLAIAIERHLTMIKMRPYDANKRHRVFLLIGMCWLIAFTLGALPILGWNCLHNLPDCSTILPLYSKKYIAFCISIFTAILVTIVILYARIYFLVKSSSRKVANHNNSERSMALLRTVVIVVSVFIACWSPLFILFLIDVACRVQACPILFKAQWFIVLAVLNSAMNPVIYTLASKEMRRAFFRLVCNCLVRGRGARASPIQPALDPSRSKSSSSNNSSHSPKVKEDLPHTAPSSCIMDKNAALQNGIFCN

[8] = Metabolic stability in human liver microsomes assessed as half life; format: ADME, Microsome
[9] = tested on: Mus musculus; test: Immunomodulatory activity BALB/C mouse assessed as induction of lymphopenia at 0.3 to 3 mg/kg, po after 24 hrs; format: functional, organism-based; details: 1 to 10 mg/kg, in the assay text read “1 to 10 mg/kg” for “0.3 to 3 mg/kg”
[10] = tested on: Salmonella typhimurium; test: Mutagenic activity in Salmonella Typhimurium TA100 by Ames test in presence of S9 fraction; format: toxicity, organism-based; details: salmonella enterica subsp. enterica serovar typhimurium
[11] = target: Sphingosine 1-phosphate receptor 5 (Homo sapiens, UniProt Q9H228); test: Agonist activity at recombinant human S1P5 receptor expressed in HEK293 cells after 2 hrs by beta-arrestin assay; format: functional, cell-based
Sequence of Sphingosine 1-phosphate receptor 5 (Q9H228 whole entry): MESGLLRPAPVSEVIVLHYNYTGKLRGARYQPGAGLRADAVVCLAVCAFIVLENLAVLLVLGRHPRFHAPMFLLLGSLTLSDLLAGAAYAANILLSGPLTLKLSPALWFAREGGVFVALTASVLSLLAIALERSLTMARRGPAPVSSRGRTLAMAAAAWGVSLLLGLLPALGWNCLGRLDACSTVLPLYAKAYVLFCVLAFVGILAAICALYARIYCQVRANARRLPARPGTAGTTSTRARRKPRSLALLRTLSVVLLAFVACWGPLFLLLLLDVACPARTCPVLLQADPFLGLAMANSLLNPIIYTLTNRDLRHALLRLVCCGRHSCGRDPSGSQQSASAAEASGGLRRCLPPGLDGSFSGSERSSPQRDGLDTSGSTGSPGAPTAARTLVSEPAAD

[12] = Tmax in Sprague-Dawley rat at 2 mg/kg, iv and 3 mg/kg, po; format: ADME, organism-based; details: in vivo
[13] = Protein binding in rat; format: ADME, organism-based; details: in vivo, read-out: PB (converted)
[14] = tested on: Salmonella typhimurium; test: Mutagenic activity in Salmonella Typhimurium TA100 by Ames test in absence of S9 fraction; format: toxicity, organism-based; details: salmonella enterica subsp. enterica serovar typhimurium
[15] = AUC (0 to last) in Sprague-Dawley rat at 2 mg/kg, iv and 3 mg/kg, po; format: ADME, organism-based; details: plasma
[16] = Volume of distribution at steady state in Sprague-Dawley rat at 2 mg/kg, iv and 3 mg/kg, po; format: ADME, organism-based; details: in vivo, read-out: Vdss
[17] = target: Voltage-gated inwardly rectifying potassium channel KCNH2 (Homo sapiens, UniProt Q12809); test: Displacement of [3H]astemizole from human ERG
[18] = target: T1, Sphingosine 1-phosphate receptor 4 (Homo sapiens, UniProt O95977); test: Agonist activity at recombinant human S1P4 receptor expressed in HEK293 cells after 2 hrs by beta-arrestin assay; format: functional, cell-based
T1 sequence (O95977 whole entry): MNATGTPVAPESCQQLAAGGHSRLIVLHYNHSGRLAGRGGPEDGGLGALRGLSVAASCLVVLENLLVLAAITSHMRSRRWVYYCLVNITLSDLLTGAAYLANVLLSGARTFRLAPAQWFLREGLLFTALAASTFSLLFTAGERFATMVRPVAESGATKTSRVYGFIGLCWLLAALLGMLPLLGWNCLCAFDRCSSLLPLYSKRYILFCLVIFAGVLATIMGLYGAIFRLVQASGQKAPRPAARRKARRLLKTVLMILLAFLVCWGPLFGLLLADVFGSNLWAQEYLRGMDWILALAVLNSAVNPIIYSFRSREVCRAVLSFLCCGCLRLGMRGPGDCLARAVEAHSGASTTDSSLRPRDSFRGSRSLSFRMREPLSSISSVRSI

[19] = Clearance in Sprague-Dawley rat at 2 mg/kg, iv and 3 mg/kg, po; format: ADME, organism-based; details: in vivo
[20] = target: T2, Sphingosine 1-phosphate receptor 1 (Homo sapiens, UniProt P21453); test: Agonist activity at human S1P1 receptor expressed in HEK293 cells assessed as inhibition of forskolin-stimulated cAMP production after 1 hr by HTRF assay; format: functional, cell-based
T2 sequence (P21453 whole entry): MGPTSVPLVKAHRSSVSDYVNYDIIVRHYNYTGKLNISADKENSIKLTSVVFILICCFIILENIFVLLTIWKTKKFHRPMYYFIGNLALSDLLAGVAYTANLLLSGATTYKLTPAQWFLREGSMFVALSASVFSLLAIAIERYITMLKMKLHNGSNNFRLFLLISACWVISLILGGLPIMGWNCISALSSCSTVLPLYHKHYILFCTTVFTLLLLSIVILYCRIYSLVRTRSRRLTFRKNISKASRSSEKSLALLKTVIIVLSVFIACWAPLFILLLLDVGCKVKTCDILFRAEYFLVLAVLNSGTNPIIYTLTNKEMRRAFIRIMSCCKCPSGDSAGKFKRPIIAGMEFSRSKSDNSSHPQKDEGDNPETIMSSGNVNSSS
Method in brief: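 Human S1P₁ cAMP HTRF read-out; each EC₅₀ is the mean of three or more replicates.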

[21] = Protein binding in human; format: ADME, organism-based; details: in vivo, read-out: PB (converted)
[22] = tested on: Salmonella typhimurium; test: Mutagenic activity in Salmonella Typhimurium TA1535 by Ames test in presence of S9 fraction; format: toxicity, organism-based; details: salmonella enterica subsp. enterica serovar typhimurium
[23] = Agonist activity at dog S1P1 receptor expressed in HEK293 cells assessed as inhibition of forskolin-stimulated cAMP production after 1 hr by HTRF assay; format: functional, cell-based; details: HEK293, 1 h
[24] = tested on: Salmonella typhimurium; test: Mutagenic activity in Salmonella Typhimurium TA97a by Ames test in absence of S9 fraction; format: toxicity, organism-based; details: salmonella enterica subsp. enterica serovar typhimurium
[25] = tested on: Salmonella typhimurium; test: Mutagenic activity in Salmonella Typhimurium TA98 by Ames test in absence of S9 fraction; format: toxicity, organism-based; details: salmonella enterica subsp. enterica serovar typhimurium
[26] = target: Cytochrome P450 2C19 (Homo sapiens, UniProt P33261); test: Inhibition of CYP2C19; format: ADME
Sequence of Cytochrome P450 2C19 (P33261 whole entry): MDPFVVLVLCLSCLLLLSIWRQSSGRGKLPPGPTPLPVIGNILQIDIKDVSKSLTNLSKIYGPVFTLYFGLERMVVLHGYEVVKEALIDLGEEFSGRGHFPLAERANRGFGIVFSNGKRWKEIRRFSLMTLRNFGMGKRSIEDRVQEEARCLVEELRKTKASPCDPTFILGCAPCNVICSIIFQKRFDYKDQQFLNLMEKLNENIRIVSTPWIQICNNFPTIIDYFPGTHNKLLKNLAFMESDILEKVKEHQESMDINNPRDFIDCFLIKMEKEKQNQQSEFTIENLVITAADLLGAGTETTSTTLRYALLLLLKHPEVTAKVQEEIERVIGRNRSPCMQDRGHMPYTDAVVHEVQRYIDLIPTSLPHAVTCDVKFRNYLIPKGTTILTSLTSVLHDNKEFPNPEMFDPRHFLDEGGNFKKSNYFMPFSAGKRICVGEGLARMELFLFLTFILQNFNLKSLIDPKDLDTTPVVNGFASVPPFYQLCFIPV

[27] = target: Cytochrome P450 2D6 (Homo sapiens, UniProt P10635); test: Inhibition of CYP2D6; format: ADME
Sequence of Cytochrome P450 2D6 (P10635 whole entry): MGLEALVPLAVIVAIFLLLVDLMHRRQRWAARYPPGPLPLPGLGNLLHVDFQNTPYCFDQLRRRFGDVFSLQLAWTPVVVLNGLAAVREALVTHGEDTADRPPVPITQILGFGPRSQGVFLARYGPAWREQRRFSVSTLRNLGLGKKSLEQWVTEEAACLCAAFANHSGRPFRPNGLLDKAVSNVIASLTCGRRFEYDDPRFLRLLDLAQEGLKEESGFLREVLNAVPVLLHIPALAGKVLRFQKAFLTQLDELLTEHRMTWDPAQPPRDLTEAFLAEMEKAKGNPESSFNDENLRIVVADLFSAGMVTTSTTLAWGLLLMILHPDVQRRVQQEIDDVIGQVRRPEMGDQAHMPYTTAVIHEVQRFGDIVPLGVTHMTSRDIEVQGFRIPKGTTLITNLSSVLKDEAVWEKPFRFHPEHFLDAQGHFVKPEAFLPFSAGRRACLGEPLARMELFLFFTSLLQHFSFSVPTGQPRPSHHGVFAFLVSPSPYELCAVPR

[28] = Metabolic stability in rat liver microsomes assessed as half life; format: ADME, Microsome
[29] = tested on: Salmonella typhimurium; test: Mutagenic activity in Salmonella Typhimurium TA97a by Ames test in presence of S9 fraction; format: toxicity, organism-based; details: salmonella enterica subsp. enterica serovar typhimurium
[30] = target: hERG (KCNH2) (Homo sapiens, UniProt Q12809); test: Inhibition of human ERG at 3 uM by patch clamp assay
[31] = Cmax in Sprague-Dawley rat at 2 mg/kg, iv and 3 mg/kg, po; format: ADME, organism-based; details: in vivo
[32] = target: Sphingosine 1-phosphate receptor 1 (Mus musculus, UniProt O08530); test: Agonist activity at mouse S1P1 receptor expressed in HEK293 cells assessed as inhibition of forskolin-stimulated cAMP production after 1 hr by HTRF assay; format: functional, cell-based
Sequence of Sphingosine 1-phosphate receptor 1 (Mus musculus, UniProt O08530) (O08530 whole entry): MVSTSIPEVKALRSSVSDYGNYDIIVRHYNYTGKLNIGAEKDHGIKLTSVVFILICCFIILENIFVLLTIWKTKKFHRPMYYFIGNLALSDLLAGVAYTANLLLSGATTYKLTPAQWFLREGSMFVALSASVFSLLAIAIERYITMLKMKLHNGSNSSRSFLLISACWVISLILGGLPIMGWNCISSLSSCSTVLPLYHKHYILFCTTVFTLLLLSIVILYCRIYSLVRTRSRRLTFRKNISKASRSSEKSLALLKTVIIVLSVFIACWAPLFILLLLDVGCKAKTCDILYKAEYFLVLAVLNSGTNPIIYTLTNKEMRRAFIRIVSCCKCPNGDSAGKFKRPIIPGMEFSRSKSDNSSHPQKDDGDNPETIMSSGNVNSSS

[33] = Terminal half life in mouse; format: ADME, organism-based; details: in vivo, read-out: beta t1/2 (converted)
[34] = tested on: Salmonella typhimurium; test: Mutagenic activity in Salmonella Typhimurium TA98 by Ames test in presence of S9 fraction; format: toxicity, organism-based; details: salmonella enterica subsp. enterica serovar typhimurium
[35] = Oral bioavailability in Sprague-Dawley rat at 3 mg/kg; format: ADME, organism-based; details: in vivo
[36] = target: T3, Cytochrome P450 1A2 (Homo sapiens, UniProt P05177); test: Inhibition of CYP1A2; format: ADME
T3 sequence (P05177 whole entry): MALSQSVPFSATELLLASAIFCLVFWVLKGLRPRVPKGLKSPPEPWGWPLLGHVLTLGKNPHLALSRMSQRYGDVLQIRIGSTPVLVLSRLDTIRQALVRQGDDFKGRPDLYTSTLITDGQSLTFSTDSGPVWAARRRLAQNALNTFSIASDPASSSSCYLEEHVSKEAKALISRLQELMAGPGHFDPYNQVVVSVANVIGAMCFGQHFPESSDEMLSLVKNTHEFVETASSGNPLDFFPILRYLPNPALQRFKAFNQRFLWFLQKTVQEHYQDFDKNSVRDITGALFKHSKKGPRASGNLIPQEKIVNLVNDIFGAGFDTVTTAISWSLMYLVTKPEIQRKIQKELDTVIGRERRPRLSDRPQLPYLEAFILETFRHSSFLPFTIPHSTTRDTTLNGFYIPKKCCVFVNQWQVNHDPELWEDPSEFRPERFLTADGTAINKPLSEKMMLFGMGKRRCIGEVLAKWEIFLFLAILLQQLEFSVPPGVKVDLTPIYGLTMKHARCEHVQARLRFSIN

[37] = target: Cytochrome P450 3A4 (Homo sapiens, UniProt P08684); test: Inhibition of CYP3A4; format: ADME
Sequence of Cytochrome P450 3A4 (P08684 whole entry): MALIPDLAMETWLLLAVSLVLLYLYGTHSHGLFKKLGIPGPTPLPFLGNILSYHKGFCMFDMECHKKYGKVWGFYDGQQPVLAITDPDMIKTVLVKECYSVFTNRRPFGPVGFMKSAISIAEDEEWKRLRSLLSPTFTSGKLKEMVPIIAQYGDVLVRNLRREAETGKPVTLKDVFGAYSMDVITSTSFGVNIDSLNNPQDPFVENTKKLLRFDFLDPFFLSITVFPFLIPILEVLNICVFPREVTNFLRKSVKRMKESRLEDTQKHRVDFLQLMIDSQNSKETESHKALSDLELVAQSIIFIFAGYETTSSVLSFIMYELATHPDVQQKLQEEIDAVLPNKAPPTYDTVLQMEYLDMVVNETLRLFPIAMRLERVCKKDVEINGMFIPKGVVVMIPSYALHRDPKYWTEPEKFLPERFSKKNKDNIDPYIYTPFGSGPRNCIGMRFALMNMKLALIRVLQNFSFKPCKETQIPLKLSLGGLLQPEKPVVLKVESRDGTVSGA

[38] = Half life in Sprague-Dawley rat at 2 mg/kg, iv and 3 mg/kg, po; format: ADME, organism-based; details: in vivo
[39] = target: T2, Sphingosine 1-phosphate receptor 1; test: Agonist activity at recombinant human S1P1 receptor expressed in HEK293 cells after 2 hrs by beta-arrestin assay; format: functional, cell-based
[40] = Volume of distribution at steady state in Sprague-Dawley rat at 1 mg/kg, iv and 1.5 mg/kg, po; format: ADME, organism-based; details: in vivo, read-out: Vdss
[41] = Clearance in Sprague-Dawley rat at 1 mg/kg, iv and 1.5 mg/kg, po; format: ADME, organism-based; details: in vivo
[42] = Half life in Sprague-Dawley rat at 1 mg/kg, iv and 1.5 mg/kg, po; format: ADME, organism-based; details: in vivo
[43] = AUC (0 to last) in Sprague-Dawley rat at 1 mg/kg, iv and 1.5 mg/kg, po; format: ADME, organism-based; details: plasma
[44] = Tmax in Sprague-Dawley rat at 1 mg/kg, iv and 1.5 mg/kg, po; format: ADME, organism-based; details: in vivo
[45] = Oral bioavailability in Sprague-Dawley rat at 1.5 mg/kg; format: ADME, organism-based; details: in vivo
[46] = tested on: Mus musculus; test: Immunomodulatory activity BALB/C mouse assessed as induction of lymphopenia at 1 mg/kg, po after 5 hrs; format: functional, organism-based; set-up: dose 1 mg/kg
Method in brief: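 Male BALB/c mice were given a single oral dose of 1.0 mg/kg or vehicle (0.5% methylcellulose). Blood lymphocytes were counted at one time point, 5 h post-dose, with n = 6 per dose group (mean ± SD). Lowering was judged relative to the vehicle group.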

[47] = Cmax in Sprague-Dawley rat at 1 mg/kg, iv and 1.5 mg/kg, po; format: ADME, organism-based; details: in vivo

SMILES | Activity [1] | EC50 [3] | EC50 [4] | IC50 [5] | EC50 [6] | EC50 [7] | half-life [8] | Activity [10] | EC50 [11] | Activity [14] | IC50 [17] | EC50 [18] | EC50 [20] | fraction unbound [21] | Activity [22] | EC50 [23] | Activity [24] | Activity [25] | IC50 [26] | IC50 [27] | also measured
N#Cc1cc(OC(F)(F)F)cc(-c2nc(-c3ccc4c(c3)CCN4C(=O)CCC(=O)O)no2)c1 | Non-toxic | 1 nM | > 100000 nM | > 50000 nM | 0.8 nM | > 100000 nM | > 1 h | Non-toxic | 109 nM | Non-toxic | > 100000 nM | 1330 nM | 1.2 nM | 0.003 | Non-toxic | 0.7 nM | Non-toxic | Non-toxic | > 50000 nM | > 50000 nM | IC50 [2]: 0.431 µg/mL (≈ 0.912 µM); Activity [9]: inactive; Tmax [12]: 2 h; fraction unbound [13]: 0.007; AUC(0-t) [15]: 20200 ng·h/mL; Vd [16]: 0.275 L/kg; clearance [19]: 0.75 mL/min/kg; half-life [28]: > 1 h; Activity [29]: Non-toxic; inhibition at 3 µM [30]: 13%; Cmax [31]: 3820 ng/mL; EC50 [32]: 1.1 nM; half-life [33]: 3 h; Activity [34]: Non-toxic; bioavailability [35]: 32.8%; IC50 [36]: > 50000 nM; IC50 [37]: > 50000 nM; half-life [38]: 2.9 h; EC50 [39]: 31 nM
O=C(O)CCC(=O)N1CCc2cc(-c3noc(-c4cc(C(F)(F)F)cc(C(F)(F)F)c4)n3)ccc21 | Non-toxic | 1.3 nM | > 100000 nM | 34800 nM | 1.1 nM | 3100 nM | > 1 h | Non-toxic | 88 nM | Non-toxic | > 100000 nM | 160 nM | 4.6 nM | 0.006 | Non-toxic | 1.3 nM | Non-toxic | Non-toxic | > 50000 nM | > 50000 nM | Vd [40]: 0.564 L/kg; clearance [41]: 0.633 mL/min/kg; half-life [42]: 8.5 h; AUC(0-t) [43]: 16000 ng·h/mL; Tmax [44]: 3 h; bioavailability [45]: 50.2%; half-life [28]: > 1 h; Activity [29]: Non-toxic; Activity [46]: Active; inhibition at 3 µM [30]: < 10%; EC50 [32]: 1.4 nM; Activity [34]: Non-toxic; IC50 [36]: > 50000 nM; IC50 [37]: > 50000 nM; Cmax [47]: 1740 ng/mL; EC50 [39]: 39 nM
